ChEMBL document CHEMBL3860039, “Structure-Activity Relationship and Signaling of New Chimeric CXCR4 Agonists” (J Med Chem, 2016)

Legend:
Format in all cases: cell-based
[1] = molecular target: T1, C-X-C chemokine receptor type 4 (Homo sapiens, UniProt P61073); assay: Agonist activity at CXCR4 in human REH cells assessed as induction of chemotaxis incubated for 3 hrs by transwell migration assay
Summary of the method: (§1)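 REH acute lymphoblastic B-cell leukaemia cells washed in RPMI; 100 000 cells in RPMI + 0.2% BSA seeded on top of 5 μm pore polycarbonate transwell, peptide dilutions in same medium in bottom chamber; 3 h, 37 °C, 5% CO2. Migrated cells in lower chamber counted by automated counter, expressed as % of seeded cells; peak = concentration giving maximal migration. Three experiments in triplicate.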

[2] = molecular target: T1, C-X-C chemokine receptor type 4; assay: Agonist activity at CXCR4 in human REH cells assessed as optimal concentration causing maximum induction of chemotaxis incubated for 3 hrs by transwell migration assay; summary of the method: as §1
[3] = molecular target: T1, C-X-C chemokine receptor type 4; assay: Agonist activity at HA-tagged human CXCR4 receptor expressed in HEK293 cells co-transfected with Galphai1-91-RlucII, Gbeta1, and GFP10-G-gamma1 incubated for 7 mins by Galpha1 protein activation-based BRET assay
Summary of the method: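 HEK293 cells (3 × 10^6 per 100 mm dish) co-transfected via polyethylenimine with HA-hCXCR4 plus Gαi1-91-RlucII, Gβ1, GFP10-Gγ1; replated at 24 h, 100 000 cells/well. At 48 h, washed in HBSS/0.1% BSA, exposed to ligand 10−12 to 10−5 M for 7 min, then coelenterazine-400A 5 μM final; BRET2 515/400 nm ratio. EC50 (Gαi dissociation) and Emax from three experiments in triplicate.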

[4] = molecular target: T1, C-X-C chemokine receptor type 4; assay: Displacement of [125I]-CXCL12 from HA-tagged human recombinant CXCR4 expressed in HEK293 cells incubated for 1 hr by gamma-radiation counting analysis

T1 sequence (P61073 whole entry): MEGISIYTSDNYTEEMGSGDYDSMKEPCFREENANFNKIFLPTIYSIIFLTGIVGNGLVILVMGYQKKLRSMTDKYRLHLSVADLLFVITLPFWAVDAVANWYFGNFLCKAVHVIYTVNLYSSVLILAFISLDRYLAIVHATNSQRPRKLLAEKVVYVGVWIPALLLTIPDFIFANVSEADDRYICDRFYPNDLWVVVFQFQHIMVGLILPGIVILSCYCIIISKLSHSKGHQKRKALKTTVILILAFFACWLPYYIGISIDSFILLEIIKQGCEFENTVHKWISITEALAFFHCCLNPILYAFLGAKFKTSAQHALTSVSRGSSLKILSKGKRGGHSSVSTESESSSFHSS

| %max [1] | Activity [2] | EC50 [3] | Emax [3] | IC50 [4] | SMILES |
| --- | --- | --- | --- | --- | --- |
| 70% | 10 nM | 50 nM | 70% | 31 nM | CC(C)C[C@H](NC(=O)[C@H](CO)NC(=O)[C@H](C/C=C/c1ccccc1)NC(=O)[C@@H]1CCCN1C(=O)[C@@H](N)CCCCN)C(=O)N[C@@H](CO)C(=O)N[C@@H](Cc1ccc(O)cc1)C(=O)N[C@@H](CCCNC(=N)N)C(=O)N[C@@H](CO)C(=O)N[C@@H](C)C(=O)NCCCC[C@H](NC(=O)[C@@H]1CSSC[C@H](NC(=O)[C@H](Cc2ccc3ccccc3c2)NC(=O)[C@H](CCCNC(=N)N)NC(=O)[C@@H](N)CCCNC(=N)N)C(=O)N[C@@H](Cc2ccc(O)cc2)C(=O)N[C@@H](CCCNC(=N)N)C(=O)N[C@@H](CCCCN)C(=O)N[C@H](CCCCN)C(=O)N2CCC[C@H]2C(=O)N[C@@H](Cc2ccc(O)cc2)C(=O)N[C@@H](CCCNC(=N)N)C(=O)N[C@@H](CCCNC(=N)N)C(=O)N1)C(=O)O |
| 16% | 10 nM | 65 nM | 41% | 69 nM | CC(C)C[C@H](NC(=O)[C@H](CO)NC(=O)[C@@H](NC(=O)[C@@H]1CCCN1C(=O)[C@@H](N)CCCCN)C(C)C)C(=O)N[C@@H](CO)C(=O)N[C@@H](Cc1ccccc1)C(=O)N[C@@H](CCCNC(=N)N)C(=O)N[C@@H](CO)C(=O)N[C@@H](C)C(=O)NCCCC[C@H](NC(=O)[C@@H]1CSSC[C@H](NC(=O)[C@H](Cc2ccc3ccccc3c2)NC(=O)[C@H](CCCNC(=N)N)NC(=O)[C@@H](N)CCCNC(=N)N)C(=O)N[C@@H](Cc2ccc(O)cc2)C(=O)N[C@@H](CCCNC(=N)N)C(=O)N[C@@H](CCCCN)C(=O)N[C@H](CCCCN)C(=O)N2CCC[C@H]2C(=O)N[C@@H](Cc2ccc(O)cc2)C(=O)N[C@@H](CCCNC(=N)N)C(=O)N[C@@H](CCCNC(=N)N)C(=O)N1)C(=O)O |
| 30% | 10 nM | 92 nM | 50% | 56 nM | CC(C)C[C@H](NC(=O)[C@H](CO)NC(=O)[C@H](C)NC(=O)[C@@H]1CCCN1C(=O)[C@@H](N)CCCCN)C(=O)N[C@@H](CO)C(=O)N[C@@H](Cc1ccc(O)cc1)C(=O)N[C@@H](CCCNC(=N)N)C(=O)N[C@@H](CO)C(=O)N[C@@H](C)C(=O)NCCCC[C@H](NC(=O)[C@@H]1CSSC[C@H](NC(=O)[C@H](Cc2ccc3ccccc3c2)NC(=O)[C@H](CCCNC(=N)N)NC(=O)[C@@H](N)CCCNC(=N)N)C(=O)N[C@@H](Cc2ccc(O)cc2)C(=O)N[C@@H](CCCNC(=N)N)C(=O)N[C@@H](CCCCN)C(=O)N[C@H](CCCCN)C(=O)N2CCC[C@H]2C(=O)N[C@@H](Cc2ccc(O)cc2)C(=O)N[C@@H](CCCNC(=N)N)C(=O)N[C@@H](CCCNC(=N)N)C(=O)N1)C(=O)O |
| 48% | 10 nM | 62 nM | 73% | 109 nM | CC(C)C[C@H](NC(=O)[C@H](CO)NC(=O)[C@@H](NC(=O)[C@@H]1CCCN1C(=O)[C@@H](N)CCCCN)C(C)C)C(=O)N[C@@H](CO)C(=O)N[C@@H](Cc1ccc([N+](=O)[O-])cc1)C(=O)N[C@@H](CCCNC(=N)N)C(=O)N[C@@H](CO)C(=O)N[C@@H](C)C(=O)NCCCC[C@H](NC(=O)[C@@H]1CSSC[C@H](NC(=O)[C@H](Cc2ccc3ccccc3c2)NC(=O)[C@H](CCCNC(=N)N)NC(=O)[C@@H](N)CCCNC(=N)N)C(=O)N[C@@H](Cc2ccc(O)cc2)C(=O)N[C@@H](CCCNC(=N)N)C(=O)N[C@@H](CCCCN)C(=O)N[C@H](CCCCN)C(=O)N2CCC[C@H]2C(=O)N[C@@H](Cc2ccc(O)cc2)C(=O)N[C@@H](CCCNC(=N)N)C(=O)N[C@@H](CCCNC(=N)N)C(=O)N1)C(=O)O |
